The list is not random: actives were taken first. Their share in the collection is about 3.7%.
KCNQ1 inh – inhibitors of human KCNQ1 channel, primary screen, cell-based, thallium flux, high-throughput; Potassium voltage-gated channel subfamily KQT member 1 (Homo sapiens), P51787; CHO-K1 KCNQ1, FluxOR thallium flux fluorescence; stronger effect = higher value; B-score at 10 µM; hit rate 1.3% among 310,000;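 active = compounds whose thallium flux B-score, printed positive for inhibition, exceeds three library SD while starting fluorescence stays within three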;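 note: channel opened by potassium depolarization with thallium stimulus after 20 min compound exposure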
KCNK9 inh – KCNK9 potassium channel inhibitors, primary screen, HEK293 cells, thallium flux; FluxOR thallium flux fluorescence; stronger effect = lower value; B-score at 10 µM; hit rate 1.2% among 310,000;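 active = ratio B-score over 3 SD below the library mean, with starting fluorescence within 5 SD of its mean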;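 note: negative B-score means less thallium flux so channel inhibition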
Target sequence (Q9NPC2 whole entry, looked up): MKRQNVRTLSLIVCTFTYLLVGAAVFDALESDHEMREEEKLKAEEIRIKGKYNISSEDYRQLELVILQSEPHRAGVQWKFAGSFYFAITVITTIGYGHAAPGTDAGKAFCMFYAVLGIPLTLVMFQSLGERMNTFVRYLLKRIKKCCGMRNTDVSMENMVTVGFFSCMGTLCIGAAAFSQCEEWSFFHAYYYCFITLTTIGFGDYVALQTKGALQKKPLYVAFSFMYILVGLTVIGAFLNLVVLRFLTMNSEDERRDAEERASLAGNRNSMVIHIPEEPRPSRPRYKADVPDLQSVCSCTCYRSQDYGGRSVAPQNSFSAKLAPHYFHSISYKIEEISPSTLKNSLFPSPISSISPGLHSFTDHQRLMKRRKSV
KCNQ1 act – potentiators or activators of KCNQ1 channel, primary screen, cell-based, thallium flux, high-throughput; Potassium voltage-gated channel subfamily KQT member 1 (Homo sapiens), P51787; CHO-K1 KCNQ1, thallium flux FluxOR fluorescence; stronger effect = higher value; B-score at 10 µM; hit rate 0.35% among 310,000;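 active = fluorescence ratio B-score, a plate-corrected score, at least three library SD, with initial intensity B-score within 5 SD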
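assay system = CHO-K1 cells stably expressing KCNQ1 | medium = assay buffer, equal DMSO in all wells | timing = 37 °C overnight plating, 90-min dark dye load, 20-min compound pretreatment | measured by = kinetic FluxOR thallium fluorescence, 10-s 1-Hz baseline, 110-s post-stimulus read | measure = fluorescence change relative to baseline, converted to B score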
hERG protect – hERG rescue from dofetilide block, primary screen, cell-based, CHO-hERG, FluxOR thallium flux, dofetilide IC70; Voltage-gated inwardly rectifying potassium channel KCNH2 (Homo sapiens), Q12809; dofetilide IC70 present; activation (rescue from dofetilide block), less the hit threshold, % at 10 µM; hit rate 0.51% among 310,000;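 active = activation above the mean of controls blocked by dofetilide plus 5 SD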;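 note: thallium influx through hERG after potassium depolarization seen as dye fluorescence rise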
Kir21 inh – inhibitors of mouse Kir2.1 inward-rectifier potassium channel | HEK293-Kir2.1, FluxOR thallium flux fluorescence; stronger effect = lower value | B-score at 10 µM | hit rate 0.85% among 310,000;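 active = fluorescence ratio B-score at or below minus 3 SD of library scores, with starting-brightness B-score within 2 SD, cut at about -4.2 in these data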;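 note: channel flux triggered by added potassium and thallium sulfate stimulus; B-score of peak minus minimum fluorescence over baseline after thallium stimulus; more negative B-score means stronger Kir2.1 block with less thallium influx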
KCNK3 inh – human KCNK3 channel inhibitors, primary screen, CHO cells, FluxOR thallium flux, B-score. Potassium channel subfamily K member 3 (Homo sapiens), O14649. hit rate 0.84% among 340,000. FluxOR fluorescence; stronger effect = lower value. B-score at 10 µM;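 active = B-score under library mean minus 4 SD, starting fluorescence ratio at most library mean plus 5 SD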;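 note: more negative B-score means stronger inhibition of thallium flux through KCNK3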
KCNK9 block conf – KCNK9 potassium channel inhibitors, confirmation, HEK293 cells, thallium flux, duplicate; shares compounds with KCNK9 inh; FluxOR thallium flux fluorescence; inhibition, % at 10 µM; hit rate 43% among 4,900; AID 492992, 2010;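 active = thallium signal inhibited by more than 5 SD of the compound-free buffer control wells, on both duplicate plates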;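 note: 0% = assay buffer control wells without compound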
Kir2-1 spec – mouse Kir2.1 channel inhibition, confirmation, selectivity assay for KCNK9 modulator project, cell-based, HEK293, thallium flux; shares compounds with KCNK9 inh; hit rate 4% among 4,900; Kir2.1 cells, FluxOR thallium flux fluorescence; inhibition, % at 10 µM;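 active = thallium signal drop more than 5 SD beyond the mean of the no-compound control wells, seen in both duplicate plates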;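 note: signal is fluorescence rise after thallium addition divided by baseline fluorescence; plate controls were assay buffer only for no effect and full block by chlorpromazine control for full effect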
HEK293 Tl ctr – thallium flux in non-induced HEK293 cells, confirmation, counter-screen for KCNK9 inhibitor project, cell-based, second counter screen, non-induced KCNK9-HEK293 | hit rate 40% among 4,900 | inhibition, % at 10 µM | shares compounds with KCNK9 inh | FluxOR thallium flux | AID 492997, 2010;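 active = thallium signal drop beyond 5 SD of the untreated control mean, on both duplicate plates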;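 note: plate controls were buffer only IC0 wells for no effect and SID17386958 at its maximal inhibitory level for full effect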
* = called active by the depositor; i = inactive; nt = no result given.

SMILES	KCNQ1 inh	KCNK9 inh	KCNQ1 act	hERG protect	Kir21 inh	KCNK3 inh	KCNK9 block conf	Kir2-1 spec	HEK293 Tl ctr
CCOc1ccc(-n2c(SCC(=O)Nc3ccc4c(c3)OCO4)nc3ccccc3c2=O)cc1	i	i	i	-7	-1	i	nt	nt	nt
Cc1ccc(NC(=O)c2ccc(C)cc2)cc1	i	i	i	-7	1.6	i	nt	nt	nt
CCOC(=O)c1ccc(NC(=O)C2C3CCCCC32)cc1 (stereo not drawn)	i	-9.4*	i	-3	1	i	i	i	i
COc1ccc(C(=O)/C=C(\C)NCc2ccc3c(c2)OCO3)cc1	i	i	i	-7	-0.04	i	i	i	i
CCOC(=O)/C(C#N)=C/C=C1\C=Cc2ccccc2N1CC	i	i	i	-6	0.44	i	nt	nt	nt
CC1CN(C(=O)CN(C)S(=O)(=O)c2ccc3ccccc3c2)CC(C)O1 (stereo not drawn)	i	i	i	-3	-0.1	i	nt	nt	nt
O=S(=O)(Cc1ccccc1)C(CCCc1ccccc1)S(=O)(=O)Cc1ccccc1	nt	nt	nt	nt	nt	i	nt	nt	nt
Cc1cccc(-c2nnc(SCc3nc4ccccc4[nH]3)n2Cc2ccco2)c1	i	i	i	-28	-0.03	i	nt	nt	nt
Nc1nonc1-n1nnc(C(=O)N/N=C/c2ccoc2)c1-c1ccccc1	i	i	i	-7	-1.6	i	nt	nt	nt
CCN(CC)CC(=O)N1CCCC(N2CCN(c3cccc(C(F)(F)F)c3)CC2)C1 (stereo not drawn)	i	i	i	-8	-0.88	i	nt	nt	nt
Cc1ccc(/C=N/N2CCN(Cc3cccc4ccccc34)CC2)o1	i	i	i	-9	-0.78	i	i	i	i
CC[C@@H](NS(=O)(=O)c1ccc(C)cc1)C(=O)Oc1ccc2c3c(c(=O)oc2c1)CCC3	i	i	i	-8	0.01	i	nt	nt	nt
Cc1ccc(/C=C/c2nnc(-c3ccc(C)cc3)o2)cc1	i	i	i	-8	-1.2	i	nt	nt	nt
COc1ccc(-n2sc3c(c2=S)-c2cc(OC)ccc2NC3(C)C)cc1	i	i	i	-9	0.23	i	nt	nt	nt
CCc1ccc(C(C(=O)NC2CCCC2)N(C(=O)c2csnn2)C2CC2)cc1 (stereo not drawn)	i	i	i	-4	0.75	i	nt	nt	nt
CC12CCC(=O)N1C(C(=O)NNC(=O)COc1ccccc1F)CS2 (stereo not drawn)	nt	nt	nt	nt	nt	i	nt	nt	nt
Cc1cc2nnc(SCC(=O)OC(C)C)n2c2ccccc12	i	i	i	-14	0.42	i	nt	nt	nt
COc1ccc2c(COC(=O)c3ccc(C)c(S(=O)(=O)N4CCOCC4)c3)cc(=O)oc2c1	nt	nt	nt	nt	nt	i	nt	nt	nt
CC(C)OC(=O)CSc1nnc(SCc2cccc3ccccc23)s1	i	i	i	-5	0.43	i	i	i	i
Cc1cc2ccccn2c1C(=O)c1ccccc1F	i	-12*	i	-7	-0.37	i	i	i	i
CCOC(=O)N1CCN(C(=O)CN(C)S(=O)(=O)c2ccc(Cl)cc2)CC1	i	i	i	-4	0.08	i	nt	nt	nt
CCC(CO)N=C1CC(C)(C)CC(=O)/C1=C(/O)CCCN1C(=O)c2ccccc2C1=O (stereo not drawn)	i	i	i	-18	-2.1	i	nt	nt	nt
COc1cc(CNc2ccc(O)cc2)cc(Br)c1OCc1ccccc1	i	i	i	-22	-0.52	i	nt	nt	nt
COc1ccc(/C=C2\SC(=O)N(CCNC(=O)C3=COCCO3)C2=O)cc1	i	i	i	-15	0.18	i	nt	nt	nt
Cc1nn(-c2ccccc2)c(N)c1Sc1ccc([N+](=O)[O-])cc1	i	-13*	i	-16	-0.72	i	73%*	i	34%*
SMILES	KCNQ1 inh	KCNK9 inh	KCNQ1 act	hERG protect	Kir21 inh	KCNK3 inh	KCNK9 block conf	Kir2-1 spec	HEK293 Tl ctr
CC1CN(C(=O)/C=C/c2ccccc2Cl)CC(C)O1 (stereo not drawn)	i	i	i	-17	-1.7	i	nt	nt	nt
Cc1ccc(-c2nc3cnccn3c2Nc2ccc3c(c2)OCO3)cc1	i	-8.6*	i	-7	-2.4	i	44%*	i	i
O=C(OCC1OC(n2ncc(=O)[nH]c2=O)C(OC(=O)c2ccccc2)C1OC(=O)c1ccccc1)c1ccccc1 (stereo not drawn)	i	i	i	-24	-0.49	i	i	i	33%*
COc1cc(OC)c(CN2CCC(Cc3ccccc3)CC2)cc1Br	i	i	i	0	-4.8*	i	i	i	i
COC(=O)c1c(NS(=O)(=O)c2ccc3ccccc3c2)sc2c1CCCC2	i	i	33*	17*	0.67	i	i	i	i
O=[N+]([O-])c1cccnc1N1CCCCC1	i	i	i	-9	0.9	i	nt	nt	nt
O=C(c1ccc(C(F)(F)F)cc1)C1CCCN(Cc2cccn2-c2ncccn2)C1 (stereo not drawn)	i	i	i	-16	1.6	i	i	i	i
COc1ccccc1-n1c(CNC(=O)c2ccco2)n[nH]c1=S	i	i	i	-8	-1.2	i	nt	nt	nt
CCCCN(C)C(=O)CSc1nc(NCc2ccc(OC)cc2)c2ccccc2n1	i	i	i	-12	-1.6	i	i	i	i
